# Test results: ChEMBL document CHEMBL1649261, “Pharmacodynamic profile of tigecycline against methicillin-resistant Staphylococcus aureus in an experimental pneumonia model” (Antimicrob Agents Chemother, 2009)
# Columns and labels:
# [1] = Protein binding in Staphylococcus aureus-infected BALB/c mouse serum at 12.5 mg/kg, sc administered as single dose; format: ADME, organism-based; set-up: dose 12.5 mg/kg, route subcutaneous; details: read-out: PB (converted)
# Outline: (§1)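 Ultrafiltration was run in triplicate with 30,000-MW cutoff devices. Drug was diluted into fresh mouse serum to final 1.5, 3, 6 and 15 μg/ml, held at 37°C for 10 min with shaking, and centrifuged at 1,000 × g for 45 min at 10°C. Binding was calculated as (S − SUF)/S × 100 for each concentration, each matched to a dose by its peak serum level.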
# [2] = Protein binding in Staphylococcus aureus-infected BALB/c mouse serum at 25 mg/kg, sc administered as single dose; format: ADME, organism-based; set-up: dose 25 mg/kg, route subcutaneous; details: read-out: PB (converted); outline: as §1
# [3] = Protein binding in Staphylococcus aureus-infected BALB/c mouse serum at 50 mg/kg, sc administered as single dose; format: ADME, organism-based; set-up: dose 50 mg/kg, route subcutaneous; details: read-out: PB (converted); outline: as §1
# [4] = AUC (0 to 8 hrs) in Staphylococcus aureus-infected BALB/c mouse epithelial lining fluid at 12.5 mg/kg, sc administered as single dose; format: ADME, organism-based; set-up: time < 8 hr, dose 12.5 mg/kg, route subcutaneous
# Outline: (§2)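 Infected neutropenic BALB/c mice received a single sc dose in saline. Normal-saline bronchoalveolar lavage was done at 0.25, 1, 4 and 8 h, six mice per time. HPLC drug levels in lavage were converted to epithelial lining fluid concentrations with the serum/BAL urea ratio. AUC0-8 was calculated by the trapezoidal rule, and ELF drug was taken as free drug.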
# [5] = AUC (0 to 8 hrs) in Staphylococcus aureus-infected BALB/c mouse epithelial lining fluid at 25 mg/kg, sc administered as single dose; format: ADME, organism-based; set-up: time < 8 hr, dose 25 mg/kg, route subcutaneous; outline: as §2
# [6] = AUC (0 to 8 hrs) in Staphylococcus aureus-infected BALB/c mouse epithelial lining fluid at 50 mg/kg, sc administered as single dose; format: ADME, organism-based; set-up: time < 8 hr, dose 50 mg/kg, route subcutaneous; outline: as §2
# [7] = Ratio of fAUC (0 to 8 hrs) in epithelial lining fluid to plasma of Staphylococcus aureus-infected BALB/c mouse at 12.5 mg/kg, sc administered as single dose; format: ADME, organism-based; set-up: dose 12.5 mg/kg, route subcutaneous
# Outline: (§3)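 Neutropenic BALB/c mice (cyclophosphamide ip 250 and 100 mg/kg, 4 d and 1 d pre-inoculation) infected orally with S. aureus in 3% mucin. Single 0.2-ml sc dose in normal saline; six mice per time point. Serum sampled 0.25–8 h, BAL at 0.25, 1, 4, 8 h; HPLC; ELF by urea correction. Trapezoidal AUC0-8; serum corrected for ultrafiltration protein binding, BAL drug assumed free.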
# [8] = Ratio of fAUC (0 to 8 hrs) in epithelial lining fluid to plasma of Staphylococcus aureus-infected BALB/c mouse at 25 mg/kg, sc administered as single dose; format: ADME, organism-based; set-up: dose 25 mg/kg, route subcutaneous; outline: as §3
# [9] = Ratio of fAUC (0 to 8 hrs) in epithelial lining fluid to plasma of Staphylococcus aureus-infected BALB/c mouse at 50 mg/kg, sc administered as single dose; format: ADME, organism-based; set-up: dose 50 mg/kg, route subcutaneous; outline: as §3
# [10] = Ratio of fAUC to MIC in methicillin-susceptible Staphylococcus aureus ATCC 29213-infected BALB/c mouse at 80% maximal effective concentration; format: functional
# Outline: (§4)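 Mice were neutropenic and infected by lung instillation with ATCC 29213, with the MIC set by CLSI broth microdilution in triplicate. Sc treatment started 6 h post-inoculation at 1.56–150 mg/kg/day, given as one, two or three doses. Lung CFU at 24 h were compared with 0-h controls. Change in log10 CFU was fitted against protein-binding-corrected fAUC/MIC with a sigmoid Emax model.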
# [11] = Ratio of fAUC to MIC in community-acquired methicillin-resistant Staphylococcus aureus 144-infected BALB/c mouse at 80% maximal effective concentration; format: functional
# Outline: (§5)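 Neutropenic BALB/c mice (cyclophosphamide 250 and 100 mg/kg i.p., 4 and 1 days before infection) were infected by oral inhalation of 0.05 ml inoculum in 3% mucin under isoflurane. Subcutaneous tigecycline (1.56–150 mg/kg/day, single or 2–3 divided doses, saline vehicle) was started 6 h post-infection. At 24 h lungs were homogenized and plated; change in log10 CFU was taken versus 0-h controls.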
# [12] = Ratio of fAUC to MIC in community-acquired methicillin-resistant Staphylococcus aureus 156-infected BALB/c mouse at 80% maximal effective concentration; format: functional; outline: as §5
# [13] = Ratio of fAUC to MIC in community-acquired methicillin-resistant Staphylococcus aureus 147-infected BALB/c mouse at 80% maximal effective concentration; format: functional; outline: as §5
# [14] = Ratio of fAUC to MIC in hospital-acquired methicillin-resistant Staphylococcus aureus 56-infected BALB/c mouse at 80% maximal effective concentration; format: functional; outline: as §5
# [15] = Ratio of fAUC to MIC in hospital-acquired methicillin-resistant Staphylococcus aureus 152-infected BALB/c mouse at 80% maximal effective concentration; format: functional; outline: as §5
# [16] = Ratio of fAUC to MIC in methicillin-susceptible Staphylococcus aureus ATCC 29213-infected BALB/c mouse at […] maximal effective concentration; format: functional; outline: as §4
# [17] = Ratio of fAUC to MIC in community-acquired methicillin-resistant Staphylococcus aureus 144-infected BALB/c mouse at […] maximal effective concentration; format: functional; outline: as §5
# [18] = Ratio of fAUC to MIC in community-acquired methicillin-resistant Staphylococcus aureus 156-infected BALB/c mouse at […] maximal effective concentration; format: functional; outline: as §5
# [19] = Ratio of fAUC to MIC in community-acquired methicillin-resistant Staphylococcus aureus 147-infected BALB/c mouse at […] maximal effective concentration; format: functional; outline: as §5
# [20] = Ratio of fAUC to MIC in hospital-acquired methicillin-resistant Staphylococcus aureus 56-infected BALB/c mouse at […] maximal effective concentration; format: functional; outline: as §5
# [21] = Ratio of fAUC to MIC in hospital-acquired methicillin-resistant Staphylococcus aureus 152-infected BALB/c mouse at […] maximal effective concentration; format: functional; outline: as §5
# [22] = Ratio of fAUC to MIC in methicillin-susceptible Staphylococcus aureus ATCC 29213-infected BALB/c mouse at bacteriostatic concentration; format: functional; outline: as §4
# [23] = Ratio of fAUC to MIC in community-acquired methicillin-resistant Staphylococcus aureus 144-infected BALB/c mouse at bacteriostatic concentration; format: functional; outline: as §5
# [24] = Ratio of fAUC to MIC in community-acquired methicillin-resistant Staphylococcus aureus 156-infected BALB/c mouse at bacteriostatic concentration; format: functional; outline: as §5
# [25] = Ratio of fAUC to MIC in community-acquired methicillin-resistant Staphylococcus aureus 147-infected BALB/c mouse at bacteriostatic concentration; format: functional; outline: as §5
# [26] = Ratio of fAUC to MIC in hospital-acquired methicillin-resistant Staphylococcus aureus 56-infected BALB/c mouse at bacteriostatic concentration; format: functional; outline: as §5
# [27] = Ratio of fAUC to MIC in hospital-acquired methicillin-resistant Staphylococcus aureus 152-infected BALB/c mouse at bacteriostatic concentration; format: functional
# Outline: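 Neutropenic BALB/c mice (cyclophosphamide ip 250 and 100 mg/kg, 4 days and 1 day pre-inoculation), isoflurane-anaesthetised, inoculated via the mouth with 0.05 ml of 3.0 × 10^8 CFU/ml in 3% mucin. SC tigecycline in saline, 1.56–150 mg/kg/day single or 2–3 divided doses from 6 h. Whole-lung CFU at 24 h versus 0-h controls; sigmoid Emax fit of Δlog10 CFU against fAUC/MIC gives stasis value.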
structure (smiles),measurement,setting,value
CN(C)c1cc(NC(=O)CNC(C)(C)C)c(O)c2c1C[C@H]1C[C@H]3[C@H](N(C)C)C(O)=C(C(N)=O)C(=O)[C@@]3(O)C(O)=C1C2=O [TIGECYCLINE],fraction unbound,[1],0.128
same,fraction unbound,[2],0.063
same,fraction unbound,[3],0.041
same,AUC(0-t) at 8 h,[4],11000 ng·h/mL
same,AUC(0-t) at 8 h,[5],20400 ng·h/mL
same,AUC(0-t) at 8 h,[6],41900 ng·h/mL
same,Kp uu,[7],7.02
same,Kp uu,[8],15.1
same,Kp uu,[9],23.9
same,fAUC/MIC,[10],2.68
same,fAUC/MIC,[11],2.64
same,fAUC/MIC,[12],5.22
same,fAUC/MIC,[13],3.12
same,fAUC/MIC,[14],2.11
same,fAUC/MIC,[15],2.48
same,fAUC/MIC,[16],2.33
same,fAUC/MIC,[17],2.29
same,fAUC/MIC,[18],3.91
same,fAUC/MIC,[19],0.69
same,fAUC/MIC,[20],0.38
same,fAUC/MIC,[21],1.43
same,fAUC/MIC,[22],2.38
same,fAUC/MIC,[23],2.17
same,fAUC/MIC,[24],4.18
same,fAUC/MIC,[25],0.41
same,fAUC/MIC,[26],0.43
same,fAUC/MIC,[27],1.51
